Experimental data from ChEMBL document CHEMBL4765452, “Discovery of (E)-N-(4-methyl-5-(3-(2-(pyridin-2-yl)vinyl)-1H-indazol-6-yl)thiazol-2-yl)-2-(4-methylpiperazin-1-yl)acetamide (IHMT-TRK-284) as a novel orally available type II TRK kinase inhibitor capable of overcoming multiple resistant mutants” (Eur J Med Chem, 2020).

Assays:
[1] = Antiproliferative activity in mouse BAF3 cells assessed as growth inhibition after 72 hrs by CCK8 assay; assay type: cell-based
Summary of the method: (§1)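 TEL- or LMNA-fusion isogenic BaF3 lines grown in RPMI 1640 with 10% FBS and 1% penicillin/streptomycin at 37 °C, 5% CO₂; suspension cells collected by spinning at 800 rpm for 4 min before use; growth inhibition scored as GI₅₀.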

[2] = molecular target: High affinity nerve growth factor receptor (Homo sapiens, UniProt P04629); experiment: Inhibition of wild type TEL fused TRKA (unknown origin) transfected in mouse BAF3 cells assessed as growth inhibition after 72 hrs by CCK8 assay; assay type: cell-based
High affinity nerve growth factor receptor, sequence (P04629 33-796 limits assumed): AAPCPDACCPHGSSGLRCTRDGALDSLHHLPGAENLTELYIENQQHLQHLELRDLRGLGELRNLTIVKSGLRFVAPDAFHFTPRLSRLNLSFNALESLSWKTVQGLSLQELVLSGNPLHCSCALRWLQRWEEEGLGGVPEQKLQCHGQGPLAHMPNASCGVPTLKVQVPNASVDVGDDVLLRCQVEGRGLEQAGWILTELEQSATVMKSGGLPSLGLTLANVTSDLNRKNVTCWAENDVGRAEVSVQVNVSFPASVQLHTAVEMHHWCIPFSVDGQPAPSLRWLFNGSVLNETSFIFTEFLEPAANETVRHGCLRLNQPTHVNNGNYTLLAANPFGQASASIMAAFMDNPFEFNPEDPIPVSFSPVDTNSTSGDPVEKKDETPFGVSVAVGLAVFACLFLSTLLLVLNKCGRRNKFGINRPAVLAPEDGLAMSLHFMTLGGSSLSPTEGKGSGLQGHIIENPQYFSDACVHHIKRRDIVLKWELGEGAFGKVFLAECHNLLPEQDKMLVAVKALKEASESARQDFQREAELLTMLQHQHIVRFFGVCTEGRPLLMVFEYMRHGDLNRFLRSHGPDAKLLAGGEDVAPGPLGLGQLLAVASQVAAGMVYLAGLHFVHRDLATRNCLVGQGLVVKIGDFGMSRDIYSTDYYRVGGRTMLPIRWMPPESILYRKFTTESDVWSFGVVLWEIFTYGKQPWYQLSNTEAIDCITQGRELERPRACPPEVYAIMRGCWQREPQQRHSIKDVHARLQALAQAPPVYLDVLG

[3] = molecular target: VEGFR2 (vascular endothelial growth factor receptor 2), wild type, TEL fusion (Homo sapiens, UniProt P35968); experiment: Inhibition of wild type TEL fused VEGFR2 (unknown origin) transfected in mouse BAF3 cells assessed as growth inhibition after 72 hrs by CCK8 assay; assay type: cell-based; details: mouse BaF3 cells transfected with wild type TEL-fused VEGFR2
VEGFR2 (vascular endothelial growth factor receptor 2), wild type, TEL fusion, sequence (P35968 whole entry, the tested form may be a part): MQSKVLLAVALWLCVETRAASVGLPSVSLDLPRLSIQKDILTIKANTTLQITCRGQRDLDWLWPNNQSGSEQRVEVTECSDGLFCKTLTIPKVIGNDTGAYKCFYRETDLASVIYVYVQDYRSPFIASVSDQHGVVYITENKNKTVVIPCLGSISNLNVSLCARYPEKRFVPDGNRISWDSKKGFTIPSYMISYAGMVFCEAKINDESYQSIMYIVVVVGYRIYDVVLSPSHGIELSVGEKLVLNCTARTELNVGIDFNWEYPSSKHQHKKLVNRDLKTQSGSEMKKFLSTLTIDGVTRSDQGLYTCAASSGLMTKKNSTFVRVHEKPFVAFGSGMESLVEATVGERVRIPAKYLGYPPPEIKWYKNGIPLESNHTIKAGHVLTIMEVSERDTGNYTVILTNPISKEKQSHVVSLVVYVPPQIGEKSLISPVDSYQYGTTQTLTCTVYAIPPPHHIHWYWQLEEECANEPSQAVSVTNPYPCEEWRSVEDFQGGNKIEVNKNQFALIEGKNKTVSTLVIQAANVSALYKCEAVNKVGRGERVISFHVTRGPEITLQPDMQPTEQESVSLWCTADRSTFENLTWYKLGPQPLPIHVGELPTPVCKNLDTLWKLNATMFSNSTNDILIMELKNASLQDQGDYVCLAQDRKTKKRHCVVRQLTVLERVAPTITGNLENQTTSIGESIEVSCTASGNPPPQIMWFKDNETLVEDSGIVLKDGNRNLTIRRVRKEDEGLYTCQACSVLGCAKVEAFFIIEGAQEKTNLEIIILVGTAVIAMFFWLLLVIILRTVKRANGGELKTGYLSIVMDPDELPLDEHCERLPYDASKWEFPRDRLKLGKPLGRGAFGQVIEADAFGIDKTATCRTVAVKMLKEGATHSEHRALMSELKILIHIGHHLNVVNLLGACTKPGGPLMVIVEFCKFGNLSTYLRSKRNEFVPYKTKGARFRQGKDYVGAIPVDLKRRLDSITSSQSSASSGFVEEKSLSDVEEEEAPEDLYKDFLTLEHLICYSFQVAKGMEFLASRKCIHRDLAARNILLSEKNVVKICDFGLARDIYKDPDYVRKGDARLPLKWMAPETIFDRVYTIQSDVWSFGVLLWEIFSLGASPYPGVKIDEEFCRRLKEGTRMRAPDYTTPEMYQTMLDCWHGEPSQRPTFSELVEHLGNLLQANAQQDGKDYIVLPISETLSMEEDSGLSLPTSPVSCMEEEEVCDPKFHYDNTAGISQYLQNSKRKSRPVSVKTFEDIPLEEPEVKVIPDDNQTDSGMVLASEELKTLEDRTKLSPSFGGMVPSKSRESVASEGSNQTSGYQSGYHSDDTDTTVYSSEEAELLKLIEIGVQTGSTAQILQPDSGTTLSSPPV

[4] = Antitumor activity against human […] cells xenografted in nude mouse assessed as tumor growth inhibition at 80 mg/kg, po administered once daily for 10 days relative to control; assay type: functional; details: KM12-Luc, 240 h, time 10 day, read-out: TGI
Summary of the method: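 Nu/nu mice given 5 million KM-12-LUC cells in DMEM, 1:1 with matrigel, injected subcutaneously into the right flank; oral gavage started at tumor size 150–200 mm³, 5 mice per group, compound in 0.5% methylcellulose/0.4% Tween 80 in ddH₂O; body weight and tumor volume [(W²×L)/2] measured daily; TGI versus vehicle.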

[5] = Antiproliferative activity against human KM-12-LUC cells harboring […] fused TRKA assessed as growth inhibition after 72 hrs by CCK8 assay; assay type: functional; details: KM12-Luc
Summary of the method: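 KM-12-LUC cells seeded at 3 × 10⁴ cells/mL, incubated overnight at 37 °C, 5% CO₂, then medium replaced with fresh medium containing a range of compound concentrations for 72 h; viability read by CCK-8 absorbance at 450 nm, normalized to DMSO control, GI₅₀ from curve fitting.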

BaF3 [6] = experiment: Antitumor activity against mouse BAF3 cells harboring TEL fused TRKA allografted in nude mouse assessed as tumor growth inhibition at 80 mg/kg, po administered once daily for 10 days relative to control; assay type: functional; details: 240 h, time 10 day, read-out: TGI
Summary of the method: (§2)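 Nu/nu mice given 1 million BaF3 cells (TEL-TRKA, TEL-TRKB, TEL-TRKC, LMNA-TRKA-F589L or LMNA-TRKA-G667S) in DMEM, 1:1 with matrigel, injected subcutaneously into the right flank; oral gavage began at 200–400 mm³, 5 mice per group, compound in 0.5% methylcellulose/0.4% Tween 80 in ddH₂O, 10 days; tumor volume [(W²×L)/2] and body weight recorded daily; TGI versus vehicle.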

BaF3 [7] = experiment: Inhibition of LMNA fused TRKA F589L mutant (unknown origin) transfected in mouse BAF3 cells assessed as growth inhibition after 72 hrs by CCK8 assay; assay type: cell-based; details: Homo sapiens; summary of the method: as §1
BaF3 [8] = experiment: Inhibition of LMNA fused TRKA V573M mutant (unknown origin) transfected in mouse BAF3 cells assessed as growth inhibition after 72 hrs by CCK8 assay; assay type: cell-based; details: Homo sapiens
[9] = system: High affinity nerve growth factor receptor (Homo sapiens), P04629 [G667C]; experiment: Inhibition of LMNA fused TRKA G667C mutant (unknown origin) transfected in mouse BAF3 cells assessed as growth inhibition after 72 hrs by CCK8 assay; assay type: cell-based; summary of the method: as §1
High affinity nerve growth factor receptor (Homo sapiens), P04629 [G667C], sequence (P04629 whole entry G667C, looked up, the tested form may be a part): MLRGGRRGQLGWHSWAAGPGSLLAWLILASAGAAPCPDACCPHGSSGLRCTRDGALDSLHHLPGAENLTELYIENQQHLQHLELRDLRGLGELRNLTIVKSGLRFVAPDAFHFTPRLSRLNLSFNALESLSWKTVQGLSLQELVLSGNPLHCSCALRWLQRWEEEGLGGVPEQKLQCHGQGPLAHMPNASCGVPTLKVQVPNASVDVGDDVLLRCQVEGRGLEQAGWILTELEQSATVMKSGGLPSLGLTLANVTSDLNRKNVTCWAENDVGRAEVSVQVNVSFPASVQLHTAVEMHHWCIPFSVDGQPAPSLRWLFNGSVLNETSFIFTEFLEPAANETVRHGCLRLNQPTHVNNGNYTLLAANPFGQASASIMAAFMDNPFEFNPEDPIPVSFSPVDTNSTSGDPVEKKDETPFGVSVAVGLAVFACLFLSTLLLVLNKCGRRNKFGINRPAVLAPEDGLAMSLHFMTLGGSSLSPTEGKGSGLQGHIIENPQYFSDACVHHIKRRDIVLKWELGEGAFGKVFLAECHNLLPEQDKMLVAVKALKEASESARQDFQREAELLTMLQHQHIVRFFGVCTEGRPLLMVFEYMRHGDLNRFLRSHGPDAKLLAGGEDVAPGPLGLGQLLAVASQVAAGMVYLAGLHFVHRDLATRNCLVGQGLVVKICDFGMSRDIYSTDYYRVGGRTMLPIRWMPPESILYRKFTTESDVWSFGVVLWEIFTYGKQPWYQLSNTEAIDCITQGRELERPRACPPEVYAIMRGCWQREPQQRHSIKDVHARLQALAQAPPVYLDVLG

BaF3 [10] = experiment: Antitumor activity against mouse BAF3 cells harboring TEL fused TRKC allografted in nude mouse assessed as tumor growth inhibition at 80 mg/kg, po administered once daily for 10 days relative to control; assay type: functional; details: 240 h, time 10 day, read-out: TGI; summary of the method: as §2
BaF3 [11] = experiment: Inhibition of LMNA fused TRKA G667S mutant (unknown origin) transfected in mouse BAF3 cells assessed as growth inhibition after 72 hrs by CCK8 assay; assay type: cell-based; details: Homo sapiens

Cc1nc(NC(=O)c2cccc(C(F)(F)F)c2)sc1-c1ccc2c(/C=C/c3ccccn3)n[nH]c2c1
GI50 at 72 h [1]: > 10000 nM | GI50 [2]: 3 nM | GI50 at 72 h [3]: 5 nM

Cc1nc(NC(=O)C2CCNCC2)sc1-c1ccc2c(/C=C/c3ccccn3)n[nH]c2c1
GI50 at 72 h [1]: 8710 nM | GI50 [2]: 145 nM | GI50 at 72 h [3]: 3050 nM

Cc1nc(NC(=O)Cc2cccc(Cl)c2)sc1-c1ccc2c(/C=C/c3ccccn3)n[nH]c2c1
GI50 at 72 h [1]: 4100 nM | GI50 [2]: 2 nM | GI50 at 72 h [3]: 10 nM

Cc1nc(NC(=O)Cc2cccc3ccccc23)sc1-c1ccc2c(/C=C/c3ccccn3)n[nH]c2c1
GI50 at 72 h [1]: 3690 nM | GI50 [2]: 33 nM | GI50 at 72 h [3]: 15 nM

Cc1nc(NC(=O)C(C)C)sc1-c1ccc2c(/C=C/c3ccccn3)n[nH]c2c1
GI50 at 72 h [1]: 1580 nM | GI50 [2]: 251 nM | GI50 at 72 h [3]: 181 nM

Cc1nc(NC(=O)CN2CCN(C)CC2)sc1-c1ccc2c(-c3cncc(F)c3)n[nH]c2c1
GI50 at 72 h [1]: 1690 nM | GI50 [2]: 54 nM | GI50 at 72 h [3]: 1800 nM

O=C(Nc1cnn2ccc(N3CCC[C@@H]3c3cc(F)ccc3F)nc12)N1CC[C@H](O)C1 [LAROTRECTINIB]
GI50 at 72 h [1]: > 10000 nM | inhibition in vivo at 80 mg/kg/day [4]: 78.9% | GI50 [5]: 11 nM | inhibition in vivo at 80 mg/kg/day (BaF3 [6]): 38.5% | GI50 (BaF3 [7]): 102 nM | GI50 (BaF3 [8]): 258 nM | GI50 [9]: 602 nM | inhibition in vivo at 80 mg/kg/day (BaF3 [10]): 33.8% | GI50 (BaF3 [11]): 148 nM

Cc1nc(NC(=O)CC2CCN(C)CC2)sc1-c1ccc2c(/C=C/c3ccccn3)n[nH]c2c1
GI50 at 72 h [1]: 1560 nM | GI50 [2]: 32 nM | GI50 at 72 h [3]: 570 nM

CN1CCN(Cc2ccc(NC(=O)CCSc3ccc4c(/C=C/c5ccccn5)n[nH]c4c3)cc2C(F)(F)F)CC1
GI50 [2]: 63 nM | GI50 at 72 h [3]: 2 nM

Cc1nc(NC(=O)CN2CCN(C)CC2)sc1-c1ccc2c(-c3cccnc3)n[nH]c2c1
GI50 at 72 h [1]: 5130 nM | GI50 [2]: 251 nM | GI50 at 72 h [3]: 2630 nM

CN1CCN(Cc2ccc(NC(=O)CCSc3ccc4c(/C=C/c5cnccn5)n[nH]c4c3)cc2C(F)(F)F)CC1
GI50 at 72 h [1]: 1640 nM | GI50 [2]: 88 nM | GI50 at 72 h [3]: 2 nM

CC(=O)Nc1nc(C)c(-c2ccc3c(/C=C/c4ccccn4)n[nH]c3c2)s1
GI50 at 72 h [1]: 5240 nM | GI50 [2]: 4310 nM | GI50 at 72 h [3]: 301 nM

CN1CCN(Cc2ccc(NC(=O)CCSc3ccc4c(-c5ccncc5)n[nH]c4c3)cc2C(F)(F)F)CC1
GI50 [2]: 448 nM | GI50 at 72 h [3]: 1 nM

CN1CCN(Cc2ccc(NC(=O)NCCSc3ccc4c(/C=C/c5ccccn5)n[nH]c4c3)cc2C(F)(F)F)CC1
GI50 [2]: 646 nM | GI50 at 72 h [3]: 42 nM

Cc1nc(NC(=O)CN2CCN(C)CC2)sc1-c1ccc2c(-c3cccc(F)c3)n[nH]c2c1
GI50 at 72 h [1]: 1740 nM | GI50 [2]: > 10000 nM | GI50 at 72 h [3]: 1710 nM

CN1CCN(Cc2ccc(C(=O)Nc3cccc(Sc4ccc5c(/C=C/c6ccccn6)n[nH]c5c4)c3)cc2C(F)(F)F)CC1
GI50 at 72 h [1]: 1260 nM | GI50 [2]: 920 nM | GI50 at 72 h [3]: 13 nM

Cc1n[nH]c2cc(SCCC(=O)Nc3ccc(CN4CCN(C)CC4)c(C(F)(F)F)c3)ccc12
GI50 [2]: 729 nM | GI50 at 72 h [3]: 9 nM

CN1CCN(Cc2ccc(NC(=O)CC(=O)Nc3ccc4c(/C=C/c5ccccn5)n[nH]c4c3)cc2C(F)(F)F)CC1
GI50 at 72 h [1]: 2500 nM | GI50 [2]: 248 nM | GI50 at 72 h [3]: 4 nM

Cc1ccc(-c2n[nH]c3cc(SCCC(=O)Nc4ccc(CN5CCN(C)CC5)c(C(F)(F)F)c4)ccc23)cn1
GI50 [2]: 516 nM | GI50 at 72 h [3]: 1 nM

Cc1nc(NC(=O)C(N)Cc2ccccc2)sc1-c1ccc2c(/C=C/c3ccccn3)n[nH]c2c1 (stereo not given)
GI50 at 72 h [1]: 708 nM | GI50 [2]: 68 nM | GI50 at 72 h [3]: 97 nM

Cc1nc(NC(=O)CC2CCCNC2)sc1-c1ccc2c(/C=C/c3ccccn3)n[nH]c2c1 (stereo not given)
GI50 at 72 h [1]: 8350 nM | GI50 [2]: 300 nM | GI50 at 72 h [3]: 1930 nM

Cc1nc(NC(=O)Cc2cccc(C(F)(F)F)c2)sc1-c1ccc2c(/C=C/c3ccccn3)n[nH]c2c1
GI50 at 72 h [1]: 2310 nM | GI50 [2]: 2 nM | GI50 at 72 h [3]: 13 nM

COCCOCC(=O)Nc1nc(C)c(-c2ccc3c(/C=C/c4ccccn4)n[nH]c3c2)s1
GI50 at 72 h [1]: 1070 nM | GI50 [2]: 35 nM | GI50 at 72 h [3]: 1780 nM

Cc1nc(NC(=O)C2CCN(C)CC2)sc1-c1ccc2c(/C=C/c3ccccn3)n[nH]c2c1
GI50 at 72 h [1]: 2510 nM | GI50 [2]: 89 nM | GI50 at 72 h [3]: 2040 nM

Cc1nc(NC(=O)CN2CCN(C)CC2)sc1-c1ccc2c(-c3cnc(N)nc3)n[nH]c2c1
GI50 at 72 h [1]: > 10000 nM | GI50 [2]: 752 nM | GI50 at 72 h [3]: 5630 nM

Cc1nc(NC(=O)CN2CCN(C)CC2)sc1-c1ccc2c(-c3ccn(C)n3)n[nH]c2c1
GI50 at 72 h [1]: 1530 nM | GI50 [2]: 73 nM | GI50 at 72 h [3]: 351 nM

Cc1nc(NC(=O)c2ccc(CN3CCN(C)CC3)cc2)sc1-c1ccc2c(/C=C/c3ccccn3)n[nH]c2c1
GI50 at 72 h [1]: 1460 nM | GI50 [2]: 8 nM | GI50 at 72 h [3]: 12 nM

CN1CCN(Cc2ccc(C(=O)NCCCSc3ccc4c(/C=C/c5ccccn5)n[nH]c4c3)cc2C(F)(F)F)CC1
GI50 [2]: 370 nM | GI50 at 72 h [3]: 1 nM

CN1CCN(Cc2ccc(C(=O)NCCSc3ccc4c(/C=C/c5ccccn5)n[nH]c4c3)cc2C(F)(F)F)CC1
GI50 at 72 h [1]: 4400 nM | GI50 [2]: 370 nM | GI50 at 72 h [3]: 41 nM

Cc1nc(NC(=O)CC2CCNCC2)sc1-c1ccc2c(/C=C/c3ccccn3)n[nH]c2c1
GI50 at 72 h [1]: > 10000 nM | GI50 [2]: 116 nM | GI50 at 72 h [3]: 982 nM

CN1CCN(Cc2ccc(NC(=O)Nc3cccc(Sc4ccc5c(/C=C/c6ccccn6)n[nH]c5c4)c3)cc2C(F)(F)F)CC1
GI50 at 72 h [1]: 3090 nM | GI50 [2]: 62 nM | GI50 at 72 h [3]: 15 nM

COc1ccc(CC(=O)Nc2nc(C)c(-c3ccc4c(/C=C/c5ccccn5)n[nH]c4c3)s2)cc1OC
GI50 at 72 h [1]: 4870 nM | GI50 [2]: 40 nM | GI50 at 72 h [3]: 19 nM

Cc1nc(NC(=O)Nc2cccc(C(F)(F)F)c2)sc1-c1ccc2c(/C=C/c3ccccn3)n[nH]c2c1
GI50 at 72 h [1]: 105 nM | GI50 [2]: 3 nM | GI50 at 72 h [3]: 4 nM

CN1CCN(Cc2ccc(NC(=O)CCSc3ccc4c(/C=C/c5ccncc5)n[nH]c4c3)cc2C(F)(F)F)CC1
GI50 at 72 h [1]: 543 nM | GI50 [2]: 18 nM | GI50 at 72 h [3]: 2 nM

Cc1nc(NC(=O)CN2CCN(CCO)CC2)sc1-c1ccc2c(/C=C/c3ccccn3)n[nH]c2c1
GI50 at 72 h [1]: 1020 nM | GI50 [2]: 18 nM | GI50 at 72 h [3]: 81 nM

CSCCC(N)C(=O)Nc1nc(C)c(-c2ccc3c(/C=C/c4ccccn4)n[nH]c3c2)s1 (stereo not given)
GI50 at 72 h [1]: 594 nM | GI50 [2]: 13 nM | GI50 at 72 h [3]: 101 nM

CN1CCN(Cc2ccc(NC(=O)CCSc3ccc4c(-c5cccnc5)n[nH]c4c3)cc2C(F)(F)F)CC1
GI50 [2]: 736 nM | GI50 at 72 h [3]: 9 nM
